Results of several laboratories.

| Structure (SMILES) | test | system | conditions | solubility |
| --- | --- | --- | --- | --- |
| Clc1cccc(Nc2nc(NCc3cccc(Br)c3)c3ccccc3n2)c1 |  | aqueous buffer | pH 5 | 0.1 µg/mL |
| COCc1nn(Cc2ccc(Cn3ccccc3=O)cc2)cc1C(=O)NCc1c(F)ccc(OC)c1F |  | FaSSIF | 4 h, pH 6.5 | 9 µg/mL |
| CC(=O)N[C@@H](CC(N)=O)C(=O)N[C@@H](CC(N)=O)C(=O)N[C@@H](CC(C)C)C(=O)N[C@H]1CSSC[C@@H](C(=O)N[C@H](C(N)=O)[C@@H](C)O)NC(=O)[C@H](CCCNC(=N)N)NC(=O)[C@H](Cc2c[nH]cn2)NC(=O)[C@H](C)NC(=O)CNC(=O)[C@H](Cc2c[nH]c3ccccc23)NC(=O)[C@H](CC(=O)O)NC(=O)[C@H](CCC(N)=O)NC(=O)[C@H](Cc2c[nH]c3ccccc23)NC(=O)[C@H](C(C)C)NC1=O |  | PBS | pH 7.4 | 3920 µg/mL |
| COc1cccc2c(NCc3ccccc3)nc(-n3c(=O)oc4ccccc43)nc12 |  | aqueous buffer | pH 5 | 0.02 µg/mL |
| CCCN(C)Cc1cc(-c2[nH]c3cccc(F)c3c(=O)c2C)ccc1Cc1ccc(OC(F)(F)F)cc1 |  | PBS | pH 7.4 | < 0.2 µM |
| COc1cc(OC)cc(N(CCNC(C)C)c2ccc3ncc(-c4cnn(C)c4)nc3c2)c1 |  | aqueous buffer | pH 6.79 | 6820 µg/mL |
| O=C1NCCc2nc(OCc3cccc(F)c3)ccc21 |  | FaSSIF | 24 h, pH 7.2 | 114 µM |
| CCc1nc2nc(C)cc(Nc3ccc(C(F)(F)F)cc3)n2n1 | nephelometry | aqueous buffer | pH 6.5 | 39 to 78 µM |
| COC(=O)c1ccc(N)cc1 |  | PBS | pH 7.4 | 1800 µg/mL |
| Cc1cc(F)cc(Nc2nc(NCc3ccccc3)c3ccccc3n2)c1 |  | aqueous buffer | pH 5 | 0.05 µg/mL |
| [Cl-].c1ccc2nc(Cn3c[n+](Cc4ccc5ccccc5n4)c4ccccc43)ccc2c1 |  | water |  | > 500 µg/mL |
| O=C(O)Cc1ccccc1Nc1c(Cl)cccc1Cl |  | PBS | pH 7.4 | 199 µM |
| CNC(=O)c1ccc(N(Cc2ccc(C3CCCCC3)cn2)C(=O)[C@H]2CCN2S(=O)(=O)c2c(F)c(F)c(F)c(F)c2F)cc1O |  | simulated gastric fluid |  | 115 µg/mL |
| COCCc1nc2nc(C)cc(Nc3ccc(C(F)(F)F)cc3)n2n1 | nephelometry | aqueous buffer | pH 6.5 | 71 to 140 µM |
| O=C(O)c1ccc(-c2ccc(-c3cc4ccc(O)cc4oc3=O)cc2)cc1 | shake flask | PBS | 36 h, pH 7.4 | 52.5 µM |
| COc1cccc(OC)c1-c1nc(C(=O)N[C@@H](CC(C)C)C(=O)O)cn1-c1ccnc2cc(Cl)ccc12 |  | aqueous buffer | pH 6.2 | > 52 µg/mL |
| CCCn1nc(C(=O)N2CCCCC2)c2c1CCC(N1CCc3ccccc3C1)C2 (stereo not shown) |  | PBS | 16 h, pH 7.4 | 713 µM |
| CC(C)CC(=O)N1CCC[C@H](COc2cccc3c2C(N)=NS(=O)(=O)N3)C1 |  | ethanol |  | 1230 µM |
| O=C(Nc1ccc(S(=O)(=O)N2CCC(Cl)CC2)cc1)c1ccc([N+](=O)[O-])o1 |  | PBS | pH 7.4 | 9.4 µM |
| Clc1ccc2c(nc(N3CCNCC3)n2Cc2ccccc2)c1Br | shake flask | aqueous buffer | 20 h, pH 6.5, 25 °C | 50 µM |
| CCOc1ccc2cc(-c3nn(CC(C)(C)CO)c(N)c3C(N)=O)ccc2n1 |  | PBS | pH 6.5, 25 °C | > 100 µM |
| COc1cccc(OC)c1-c1nc(C(=O)N[C@@H](CC(C)C)C(=O)O)cn1-c1cccc2ccccc12 |  | aqueous buffer | pH 7.4 | > 145 µg/mL |
| CN1CCN(CC2CCN(c3cccc4[nH]c(-c5cc(F)cc(F)c5)nc34)CC2)CC1 | shake flask | aqueous buffer | pH 6.5 | > 200 µM |
| CCn1c(-c2nc3ccc(C(=O)N4CCCC(N)C4)cc3n2C)cc2ccccc21 (stereo not shown) |  | aqueous buffer |  | 243 µM |
| C[C@@H]1CN(c2nc3cc(Cl)ccc3n2Cc2ccccc2)C[C@H](C)N1 | shake flask | aqueous buffer | 20 h, pH 6.5, 25 °C | 140 µM |
| CC(C)(C)n1nc(-c2cnc3cc(OCC4CC4)ccc3c2)c(C(N)=O)c1N |  | PBS | pH 6.5, 25 °C | 26.8 µM |
| Clc1ccc2c(c1)nc(NCCN1CCOCC1)n2Cc1ccccc1 | shake flask | aqueous buffer | 20 h, pH 6.5, 25 °C | 53 µM |
| COc1cc(NC(=O)c2ccc(C3=CCN(C(=N)N)CC3)c(F)c2)ccc1C1=CCN(C(=N)N)CC1 | shake flask | aqueous buffer | pH 7.4 | 1210 µg/mL |

| Structure (SMILES) | test | system | conditions | solubility |
| --- | --- | --- | --- | --- |
| Cc1c(F)cccc1NC(=O)Nc1ccc(Cl)c(S(=O)(=O)[C@H]2CCCNC2)c1O |  | aqueous buffer | 4 h, pH 3 | 161 µg/mL |
| CCOc1ccc2cc(-c3nn(CC4CC4)c(N)c3C(N)=O)cnc2c1 |  | PBS | pH 6.5, 25 °C | 26.5 µM |
| O=C(Nc1c2c(cc3c1CCC3)CCC2)NS(=O)(=O)/C=C/c1nccs1 |  | water | 24 h, 37 °C | 11.2 µg/mL |
| CN(C)C1CN(Cc2ccc(NC(=O)c3ccc(OCCCl)c([N+](=O)[O-])c3)cc2C(F)(F)F)C1 | HPLC | water | 1 h | < 5 µg/mL |
| Cc1ccc(F)cc1Nc1nc(NCc2ccccc2)c2ccccc2n1 |  | aqueous buffer | pH 6.2 | 0.07 µg/mL |
| COc1ccc(N2CCN(CCCNC(=O)Cn3c(=O)c4cccn4c4c(C)ccnc43)CC2)cc1 |  | aqueous buffer | pH 7.4 | 12.4 µg/mL |
| CS(=O)(=O)N1CCN(Cc2cc3nc(-c4cccc5[nH]ncc45)nc(N4CCOCC4)c3s2)CC1 |  | FeSSIF |  | 6 µg/mL |
| CCOc1ccc2cc(-c3nn(C(C)C)c(N)c3C(N)=O)ccc2n1 |  | PBS | pH 6.5, 25 °C | > 100 µM |
| c1ccc(CNc2nc(N3CCOc4ccccc43)nc3ccccc23)cc1 |  | aqueous buffer | pH 5 | 25.2 µg/mL |
| CN1CCC(N2CCN(c3nccc4[nH]c(-c5ccc(F)c(F)c5)nc34)CC2)CC1 | shake flask | aqueous buffer | pH 6.5 | > 200 µM |
| COC(=O)C1=C(C)NC(C)=C(C(=O)OCCN(C)Cc2ccccc2)C1c1cccc([N+](=O)[O-])c1 (stereo not shown) |  | FaSSIF | 24 h, pH 7.4, 37 °C | 227 µg/mL |
| Cc1cc(Nc2ccc(C(F)(F)F)cc2)n2nc(CCO)nc2n1 | nephelometry | aqueous buffer | pH 6.5 | 19 to 37 µM |
| OCCOc1cccc2c(NCc3ccccc3)nc(N3CCOc4ccccc43)nc12 |  | aqueous buffer | pH 7.4 | 0.43 µg/mL |
| Cc1ccc(-c2ccccc2C(=O)Nc2c(C)cccc2C(=O)O)cc1 | shake flask | aqueous buffer | 24 h, pH 6.5, 25 °C | 175 µM |
| COc1cccc2c(NCc3ccccc3)nc(NCc3ccccc3)nc12 |  | aqueous buffer | pH 6.2 | 1 µg/mL |
| CC(C)[C@@H]1CC[C@@H](C)CC1=O |  | PBS | 48 h, pH 7.4, 25 °C | 3000 µM |
| CN1CCN(CC2CCN(c3nccc4[nH]c(-c5cccc(OCCN)c5)nc34)CC2)CC1 | shake flask | aqueous buffer | pH 6.5 | > 200 µM |
| Clc1ccc2c(c1)nc(NCc1ccccn1)n2Cc1ccccc1 | shake flask | aqueous buffer | 20 h, pH 6.5, 25 °C | 15 µM |
| COCc1nc2nc(C)cc(Nc3ccc(C(F)(F)F)cc3)n2n1 | nephelometry | aqueous buffer | pH 6.5 | 150 to 300 µM |
| CC(C)Cc1ccc(C(C)C(=O)O)cc1 (stereo not shown) |  | PBS | pH 7.4 | 4580 µg/mL |
| Cc1cc(Nc2cccc(Cl)c2)n2nc(C(C)(F)F)nc2n1 | nephelometry | aqueous buffer | pH 6.5 | 77 to 150 µM |
| Cc1cccc(C(=O)Nc2cccc(NC(=O)c3ccccc3)c2)c1 |  | PBS | pH 7.4 | 0.82 µM |
| O=C(CCCCCCC(=O)Nc1ccccc1)NO |  | simulated gastric fluid | 48 h, pH 2, 25 °C, acidic | 160 µg/mL |
| Nc1cccc(S(=O)(=O)N2CCN(S(=O)(=O)c3ccc4c(c3)OCCO4)CC2)c1 |  | aqueous buffer |  | 4.1 µg/mL |
| COc1ccc(Nc2nc(NCc3ccccc3)c3ccccc3n2)cc1F |  | aqueous buffer | pH 5 | 3.4 µg/mL |
| CCOc1ccc2cc(-c3nn(CC4CC4)c(N)c3C(N)=O)ccc2n1 |  | PBS | pH 6.5, 25 °C | 10.9 µM |
| CN1CCN(C[C@H]2CCCN(c3nccc4[nH]c(-c5cc(F)cc(F)c5)nc34)C2)CC1 | shake flask | aqueous buffer | pH 6.5 | > 200 µM |
